The source of these data is ChEMBL document CHEMBL1156386, “New cytotoxic butanolides from Litsea acutivena” (2001).

Holding throughout (assay type): functional
In one assay the test system is A549. The experiment in a line: Cytotoxicity against human A549 cells after 6 days by MTT assay. As to conditions: A549, 144 h, read-out: ED50 (the source's name). Summed up: (§1)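 A549 grown in EMEM with Earle's salts, 0.1 mM nonessential amino acids and 10% heat-inactivated FCS; HT-29 in RPMI 1640 with 10% heat-inactivated FCS; 37 °C, 5% CO2. Seeded 1000 cells/well. Eight concentrations spanning a 128-fold range, triplicate. After 6 days, MTT (1 mg/mL) added for 5 h, formazan dissolved in DMSO, A540. ED50 = 50% absorbance reduction versus untreated cells.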
In general terms: Formazan colour is commonly taken as a measure of viable cells.

For the next assay, the system named is HT-29. The experiment in a line: Cytotoxicity against human HT-29 cells after 6 days by MTT assay. As to conditions: HT-29, 144 h, read-out: ED50 (the source's name). Put shortly:
as §1

The next assay concerns P388. Put plainly: Cytotoxicity against mouse P388 cells after 3 days by MTT assay. The note with it: P388, 72 h, read-out: ED50 (the source's name). Summed up: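 P-388 cells in Fisher's medium with 10% heat-inactivated FCS at 37 °C, 5% CO2. Cultures set up at 1500 cells/well in 200 µL. Compounds added at eight concentrations in triplicate. After 3 days, cells counted by MTT: formazan dissolved in DMSO, absorbance at 540 nm. ED50 = concentration giving 50% absorbance reduction versus untreated cells.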

The structures appear in SMILES notation. In brackets after ≈: the same amount, converted by molar mass.

Regarding `CCCCCCCCC/C=C1/C(=O)O[C@@](C)(OC)[C@H]1O` [LITSEAKOLIDE D], the EC50 in the assay with A549 came out at 2.85 mg/L (≈ 10 µM); in the assay on HT-29, 2 mg/L (≈ 7.03 µM); in the assay on P388 it was 1.73 mg/L (≈ 6.08 µM).
Regarding `C=C1OC(=O)/C(=C\CCCCCCCCCCC)[C@@H]1O` [ISOLICOMOLIDE D], the values for the EC50 with A549, in the assay on HT-29 and in the assay with P388 were 2.9 mg/L (≈ 10.3 µM), 2.11 mg/L (≈ 7.52 µM) and 2.97 mg/L (≈ 10.6 µM), respectively.
For `CO[C@H](C(=O)[C@@H](O)[C@@H](C)O)[C@@H]1Cc2cc3cc(O[C@H]4C[C@@H](O[C@@H]5C[C@@H](O)[C@H](O)[C@@H](C)O5)[C@H](O)[C@@H](C)O4)c(C)c(O)c3c(O)c2C(=O)[C@H]1O[C@H]1C[C@@H](O[C@@H]2C[C@@H](O)[C@@H](O[C@@H]3C[C@](C)(O)[C@H](O)[C@@H](C)O3)[C@@H](C)O2)[C@H](O)[C@@H](C)O1` [PLICAMYCIN], in that order: 0.07 mg/L (≈ 0.0645 µM), 0.08 mg/L (≈ 0.0737 µM) and 0.06 mg/L (≈ 0.0553 µM).
The matching figures for `CCCCCCCCC/C=C1/C(=O)O[C@@](C)(OC)[C@@H]1O` [LITSEAKOLIDE F]: 2.01 mg/L (≈ 7.07 µM), 4.39 mg/L (≈ 15.4 µM) and 2.04 mg/L (≈ 7.17 µM).
Take `CCCCCCCCC/C=C1\C(=O)O[C@@](C)(OC)[C@@H]1O` [LITSEAKOLIDE G]: the EC50 in the assay on A549 stood at 1.94 mg/L (≈ 6.82 µM); in the assay on HT-29, 2.73 mg/L (≈ 9.6 µM); in the assay on P388, 0.97 mg/L (≈ 3.41 µM).
As for `C=Cc1cc(OC)c2oc(-c3ccc(O)c(OC)c3)cc2c1` [DEHYDROXYMETHYLAILANTHOIDOL], the EC50 in the assay with A549, in the assay on HT-29 and in the assay with P388 was over 50 mg/L in each case.
Take `CCCCCCCCC/C=C1\C(=O)O[C@@](C)(OC)[C@H]1O` [LITSEAKOLIDE E]: the EC50 in the assay with A549 is 4.89 mg/L (≈ 17.2 µM); in the assay with HT-29 it was 3.69 mg/L (≈ 13 µM); in the assay with P388, 2.94 mg/L (≈ 10.3 µM).
